17 compounds from ChEMBL document CHEMBL1147976 (Eur J Med Chem, 2007) can be followed below.

pIC50: −log10 of the molar value. Some results are limits rather than exact numbers.

Series [1] in a line: Binding affinity to DNA by DNA-methyl green bioassay. Details: species or system Homo sapiens. In outline:
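Absorbance at 630 nm read at start and after 24 h dark at room temperature. Readings corrected for initial value, normalized to untreated complex. IC50 = 50% drop in DNA-related absorbance.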

Series [2] has as its system Leishmania infantum. The experiment in a line: Antipromastigote activity against Leishmania infantum. The series is classed as functional, organism-based. Put shortly: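 L. infantum MHOM/FR/78/LEM75 late log-phase promastigotes in phenol-red-free RPMI with 12% foetal calf serum and 10% Alamar Blue. Concentration range added to duplicate cultures, final DMSO below 5%. Incubated 48 h at 25 C. Alamar Blue reduction read by absorbance at 570 and 630 nm. IC50 = concentration giving 50% reduction of Alamar Blue versus control.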

For series [3], the system named is THP-1. The experiment in a line: Cytotoxicity against human THP1 cells. The series is classed as cell-based. Put shortly:
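Late log-phase human monocytes in RPMI with 10% Alamar Blue and 10% foetal calf serum. Concentration range in duplicate cultures, final DMSO below 5%. Incubated 72 h at 37 C, 5% CO2. Alamar Blue reduction measured as absorbance at 570 and 630 nm. IC50 based on reduction relative to control culture.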

The nature of series [4]: Toxicity in human macrophages. The series is classed as cell-based. Conditions: macrophage.
The test system of series [5] is Leishmania infantum. The experiment in a line: Antiamastigote activity against Leishmania infantum. The series is classed as functional, organism-based.

Regarding `CC(=O)Nc1ccc2cc3ccc(N)cc3nc2c1`, the pIC50 is 4.23 in series [1], 4.04 in series [2] and 5.33 in series [3]. Moreover, the Activity entry in series [4] is given as “Toxic”.
On to `CCCC(=O)Nc1ccc2cc3ccc(NC(=O)CCC)cc3nc2c1`, for which the pIC50 in series [1] is 3.99; in series [2], 4.33; in series [3] it was 4.72; in series [5], 4.89.
Take `COc1ccc(C(=O)Nc2ccc3cc4ccc(NC(=O)c5ccc(OC)c(OC)c5)cc4nc3c2)cc1OC`: the pIC50 is below 3.60 in series [1], 4.79 in series [2], 4.57 in series [3] and 6.10 in series [5].
In the same order, the values of `CC(=O)Nc1ccc2cc3ccc(NC(=O)c4ccc(Cl)cc4)cc3nc2c1` are below 3.60, 4.94, 5.72 and 5.54.
On to `COc1ccc(C(=O)Nc2ccc3cc4ccc(NC(C)=O)cc4nc3c2)cc1`, for which the pIC50 in series [1] is below 3.60; in series [2], 4.06; in series [3], 5.75. Further, in series [4], the Activity result is given as “Toxic”.
With `O=C(Nc1ccc2cc3ccc(NC(=O)c4ccccc4)cc3nc2c1)c1ccccc1`, the pIC50 in series [1] was below 3.60; in series [2] it was 5.37; in series [3], 3.96; in series [5], 5.96.
On to `COc1ccc(C(=O)Nc2ccc3cc4ccc(NC(C)=O)cc4nc3c2)cc1OC`, for which the pIC50 in series [1] is below 3.60; in series [2], 3.69; in series [3], 5.68; in series [5], 5.89.
Regarding `CC(=O)Nc1ccc2cc3ccc(NC(C)=O)cc3nc2c1`, the pIC50 in series [1] is below 3.60; in series [2], 3.47; in series [3], 3.13; in series [5], 5.35.
Take `O=C(Nc1ccc2cc3ccc(NC(=O)c4ccc(Cl)cc4)cc3nc2c1)c1ccc(Cl)cc1`: the pIC50 in series [1] was below 3.60; in series [2], 6.96; in series [3], 5.60; in series [5] it was 6.70.
In the same order, the values of `O=C(Nc1ccc2cc3ccc(NC(=O)c4ccc(F)cc4)cc3nc2c1)c1ccc(F)cc1` are below 3.60, 5.77, 6.11 and 7.52.
For the compound `COc1ccc(C(=O)Nc2ccc3cc4ccc(NC(=O)c5ccc(OC)cc5)cc4nc3c2)cc1`, the pIC50 in series [1] was below 3.60; in series [2] it was 5.32; in series [3], 4.87; in series [5] it was 5.96.
For the compound `CC(=O)Nc1ccc2cc3ccc(NC(=O)c4ccccc4)cc3nc2c1`, the pIC50 was below 3.60 in series [1], 3.73 in series [2] and 5.27 in series [3]. Further, the Activity entry in series [4] was “Toxic”.
For `CC(=O)Nc1ccc2cc3ccc(NC(=O)c4ccc(F)cc4)cc3nc2c1`, the pIC50 in series [1] was below 3.60; in series [2] it was 3.88; in series [3], 5.96; in series [5] it was 6.17.
Take `CCC(=O)Nc1ccc2cc3ccc(NC(=O)CC)cc3nc2c1`: the pIC50 is 3.77 in series [1], 3.80 in series [2], 4.63 in series [3] and 5.11 in series [5].
As to `C[C@@H]1[C@H](O)[C@@H](C)/C=C/C=C/C=C/C=C/C=C/C=C/C=C/[C@H](O[C@@H]2O[C@H](C)[C@@H](O)[C@H](N)[C@@H]2O)C[C@@H]2O[C@](O)(C[C@@H](O)C[C@@H](O)[C@H](O)CC[C@@H](O)C[C@@H](O)CC(=O)O[C@H]1C)C[C@H](O)[C@H]2C(=O)O` [AMPHOTERICIN B], the pIC50 in series [2] was 6.42; in series [3], 3.81; in series [5], 6.85.
The compound `COc1cccc2c1C(=O)c1c(O)c3c(c(O)c1C2=O)C[C@@](O)(C(=O)CO)C[C@@H]3O[C@H]1C[C@H](N)[C@H](O)[C@H](C)O1` [DOXORUBICIN] gave a pIC50 in series [1] of 5.86.
For `Nc1ccc2cc3ccc(N)cc3nc2c1` [PROFLAVINE], the pIC50 in series [1] is below 3.60; in series [2] it was 5.89; in series [3], 5.66; in series [5], 6.92.

A word on the pIC50: it is −log10 of the IC50, conventionally taken in molar units. Read a high pIC50 as a low IC50.
